Values after ≈ are worked out from the molar mass of the structure shown. Active and inactive are the calls of the source. The rule behind the calls is not given here.
Legend:
Enterococcus faecalis [1] = assay: Antibacterial activity against log-phase vancomycin-resistant Enterococcus faecalis ATCC 51575 assessed as growth inhibition after 24 hrs by broth microdilution method; assay type: functional; conditions: ATCC 51575, 24 h
Procedure, shortened: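 CLSI broth microdilution in brain–heart infusion broth; log-phase bacteria at 10^5 CFU/mL, two-fold serial dilutions 64 to 0.031 μg/mL; 24 h aerobic incubation at 37 °C; OD600 read-out; MIC taken as lowest concentration inhibiting growth ≥90%.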

Enterococcus faecalis [2] = assay: Antibacterial activity against log-phase vancomycin-sensitive Enterococcus faecalis ATCC 19433 assessed as growth inhibition after 24 hrs by broth microdilution method; assay type: functional; conditions: ATCC 19433, 24 h
Procedure, shortened: (§1)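 CLSI broth microdilution. Log-phase bacteria at 10^5 CFU/mL with two-fold serial dilutions (64 to 0.031 μg/mL). S. aureus tested in cation-adjusted Mueller-Hinton broth; E. faecalis in brain–heart infusion broth. Aerobic incubation 24 h at 37 °C. OD600 read; MIC is the lowest concentration giving ≥90% growth inhibition.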

Staphylococcus aureus [3] = assay: Antibacterial activity against log-phase methicillin-resistant Staphylococcus aureus ATCC 33591 assessed as growth inhibition after 24 hrs by broth microdilution method; assay type: functional; conditions: ATCC 33591, 24 h
Procedure, shortened: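 CLSI broth microdilution; 10^5 CFU/mL log-phase bacteria in cation-adjusted Mueller-Hinton broth with 2% NaCl, two-fold serial dilutions from 64 to 0.031 μg/mL; aerobic incubation 24 h at 37 °C; growth read as OD600; MIC = lowest concentration giving ≥90% growth inhibition.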

Staphylococcus aureus [4] = assay: Antibacterial activity against log-phase methicillin-sensitive Staphylococcus aureus 8325-4 assessed as growth inhibition after 24 hrs by broth microdilution method; assay type: functional; conditions: 8325-4, 24 h; procedure, shortened: as §1
HEK293 [5] = assay: Cytotoxicity against human HEK293 cells at 10 uM after 4 days by MTT assay; assay type: cell-based; conditions: hek293, 96 h
Procedure, shortened: (§2)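 MTT assay. HEK293 or MDCK cells kept at 37 °C, 5% CO2 in DMEM, seeded at 1500 cells per well. Continuous 4-day exposure to varying drug concentrations in triplicate wells, with a drug-free control. MTT read at end of day 4; IC50 determined.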

[6] = molecular target: T1, Cell division protein FtsZ (Staphylococcus aureus) (UniProt P0A031); assay: Induction of Staphylococcus aureus FtsZ polymerization at 40 ug/ml measured for 60 mins by microtiter plate-based light scattering assay
T1 sequence (whole entry): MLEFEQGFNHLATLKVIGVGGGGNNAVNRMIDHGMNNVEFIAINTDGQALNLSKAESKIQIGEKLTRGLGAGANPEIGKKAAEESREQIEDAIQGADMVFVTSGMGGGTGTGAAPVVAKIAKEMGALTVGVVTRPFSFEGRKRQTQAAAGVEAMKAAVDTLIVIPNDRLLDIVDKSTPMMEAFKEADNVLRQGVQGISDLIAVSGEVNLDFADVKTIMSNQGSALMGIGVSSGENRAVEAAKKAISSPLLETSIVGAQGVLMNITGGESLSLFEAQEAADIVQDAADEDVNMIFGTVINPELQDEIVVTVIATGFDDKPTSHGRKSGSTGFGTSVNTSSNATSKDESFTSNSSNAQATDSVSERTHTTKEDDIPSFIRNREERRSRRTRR
Procedure, shortened: (§3)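 Turbidity assay. 10 μM SaFtsZ plus compound (0–40 μg/mL) in 50 mM Tris HCl pH 7.4, 50 mM KCl, 2 mM magnesium acetate, 5 mM CaCl2, pre-equilibrated 10 min at room temperature. Started by adding 1 mM GTP or FtsZ; A340 followed for 60 min at 25 °C. For polymer stability, 1 mM GDP added mid-run.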

[7] = molecular target: T1, Cell division protein FtsZ (Staphylococcus aureus); assay: Residual Staphylococcus aureus GTPase activity assessed as inorganic phosphate release upon GTP hydrolysis at 40 ug/ml preincubated for 10 mins before substrate addition measured after 2 hrs by malachite green based colorimetric analysis
HEK293 [8] = assay: Cytotoxicity against human HEK293 cells after 4 days by MTT assay; assay type: cell-based; conditions: HEK293, 96 h; procedure, shortened: as §2
MDCK = assay: Cytotoxicity against dog MDCK cells after 4 days by MTT assay; assay type: cell-based; conditions: Canis lupus familiaris, 96 h; procedure, shortened: as §2
[9] = molecular target: T1, Cell division protein FtsZ (Staphylococcus aureus); assay: Induction of Staphylococcus aureus FtsZ polymerization measured for 60 mins by microtiter plate-based light scattering assay; procedure, shortened: as §3
[10] = molecular target: T1, Cell division protein FtsZ (Staphylococcus aureus); assay: Induction of Staphylococcus aureus FtsZ polymerization at 40 ug/ml measured for 60 mins by microtiter plate-based light scattering assay in presence of GTP

Compound	MIC90 (Enterococcus faecalis [1])	MIC90 (Enterococcus faecalis [2])	MIC90 (Staphylococcus aureus [3])	MIC90 (Staphylococcus aureus [4])	Activity (HEK293 [5])	Activity [6]	residual activity [7]	IC50 (HEK293 [8])	IC50 (MDCK)	Activity [9]	Activity [10]
COc1cc2cc(-c3cccc(-c4ccccc4)c3)[n+](C)cc2cc1OC.[I-]	> 64 µg/mL	> 64 µg/mL	64 µg/mL	16 µg/mL	–	–	–	–	–	–	–
C[n+]1cc2c3c(ccc2c2ccc4cc5c(cc4c21)OCO5)OCO3 [SANGUINARIUM]	16 µg/mL	8 µg/mL	2 µg/mL	2 µg/mL	–	–	–	–	–	–	–
COc1cc2cc(-c3cccc(-c4ccccc4)c3)nc(CN=C(N)N)c2cc1OC	8 µg/mL (≈ 19.4 µM)	8 µg/mL (≈ 19.4 µM)	2 µg/mL (≈ 4.85 µM)	2 µg/mL (≈ 4.85 µM)	Non-toxic	–	–	–	–	–	–
Cc1onc(-c2ccccc2)c1C(=O)N[C@@H]1C(=O)N2[C@@H]1SC(C)(C)[C@@H]2C(=O)O [OXACILLIN]	> 64 µg/mL	8 µg/mL (≈ 19.9 µM)	> 64 µg/mL	0.06 µg/mL (≈ 0.149 µM)	–	–	–	–	–	–	–
CN[C@H](CC(C)C)C(=O)N[C@H]1C(=O)N[C@@H](CC(N)=O)C(=O)N[C@H]2C(=O)N[C@H]3C(=O)N[C@H](C(=O)N[C@H](C(=O)O)c4cc(O)cc(O)c4-c4cc3ccc4O)[C@H](O)c3ccc(c(Cl)c3)Oc3cc2cc(c3O[C@@H]2O[C@H](CO)[C@@H](O)[C@H](O)[C@H]2O[C@H]2C[C@](C)(N)[C@H](O)[C@H](C)O2)Oc2ccc(cc2Cl)[C@H]1O [VANCOMYCIN]	> 64 µg/mL	1 µg/mL (≈ 0.69 µM)	2 µg/mL (≈ 1.38 µM)	1 µg/mL (≈ 0.69 µM)	–	inactive	99.7%	–	–	–	–
CNc1nc(-c2cccc(-c3ccccc3)c2)cc2cc(OC)c(OC)cc12	> 64 µg/mL	> 64 µg/mL	> 64 µg/mL	> 64 µg/mL	–	–	–	–	–	–	–
CC[C@H]1OC(=O)[C@H](C)[C@@H](O[C@H]2C[C@@](C)(OC)[C@@H](O)[C@H](C)O2)[C@H](C)[C@@H](O[C@@H]2O[C@H](C)C[C@H](N(C)C)[C@H]2O)[C@](C)(O)C[C@@H](C)C(=O)[C@H](C)[C@@H](O)[C@]1(C)O [ERYTHROMYCIN]	> 64 µg/mL	1 µg/mL (≈ 1.36 µM)	> 64 µg/mL	0.1 µg/mL (≈ 0.136 µM)	–	–	–	–	–	–	–
COc1cc(-c2cc3cc(OC)c(OC)c(OC)c3c(C)n2)cc(-c2ccc(-c3ccccc3)cc2)c1OC	> 64 µg/mL	> 64 µg/mL	> 64 µg/mL	> 64 µg/mL	–	–	–	–	–	–	–
COc1cc(-c2cc3cc(OC)c(OC)c(OC)c3c(C)[n+]2C)cc(-c2ccc(-c3ccccc3)cc2)c1OC.[I-]	4 µg/mL	–	–	1 µg/mL	–	–	–	–	–	–	–
COc1cc2cc(-c3cccc(-c4ccc(-c5ccccc5)cc4)c3)nc(C)c2cc1OC	> 64 µg/mL	> 64 µg/mL	> 64 µg/mL	> 64 µg/mL	–	–	–	–	–	–	–
COc1cc2cc(-c3cccc(-c4ccccc4)c3)nc(N(C)C)c2cc1OC	> 64 µg/mL	> 64 µg/mL	> 64 µg/mL	> 64 µg/mL	–	–	–	–	–	–	–
COc1cc2cc(-c3cccc(-c4ccccc4)c3)nc(CCN)c2cc1OC	> 64 µg/mL	16 µg/mL (≈ 41.6 µM)	4 µg/mL (≈ 10.4 µM)	4 µg/mL (≈ 10.4 µM)	–	–	–	–	–	–	–
COc1cc2cc(-c3cccc(C(C)(C)C)c3)nc(CCN)c2cc1OC	16 µg/mL (≈ 43.9 µM)	16 µg/mL (≈ 43.9 µM)	16 µg/mL (≈ 43.9 µM)	16 µg/mL (≈ 43.9 µM)	–	Active	59.7%	2200 nM	2200 nM	Dose-dependent effect	Active
COc1cc2cc(-c3cccc(-c4ccc(C(C)(C)C)cc4)c3)nc(CN=C(N)N)c2cc1OC	16 µg/mL (≈ 34.1 µM)	8 µg/mL (≈ 17.1 µM)	4 µg/mL (≈ 8.54 µM)	4 µg/mL (≈ 8.54 µM)	Non-toxic	–	–	–	–	–	–
COc1cc2cc(-c3cccc(C(C)(C)C)c3)nc(CN)c2cc1OC	32 µg/mL (≈ 91.3 µM)	32 µg/mL (≈ 91.3 µM)	8 µg/mL (≈ 22.8 µM)	4 µg/mL (≈ 11.4 µM)	Non-toxic	–	–	–	–	–	–
COc1cc2cc(-c3cccc(-c4ccccc4)c3)[n+](C)c(C)c2cc1OC.[I-]	> 64 µg/mL	> 64 µg/mL	32 µg/mL	16 µg/mL	–	–	–	–	–	–	–
